Assay outcomes: PubChem, NMMLSC
In the library only some 0.9% were active in any assay of this set; here they are far more common.
RGS8-Gao – regulators of human RGS8-Galphao interaction; multiplexed bead flow cytometry, RGS8-Galphao binding; actives lie on both sides; response (percent of control binding), % at 10 µM; 220,000 tested, 0.34% active; in the data active means response below about 60% or above about 140%; inactive means in between;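 further: Galphao activated as the GDP aluminium fluoride complex binding bead-coupled RGS8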
RGS7-Gao reg – regulators of human RGS7-Galphao interaction. Multiplexed bead flow cytometry, RGS7-Galphao binding; actives lie on both sides. P09471. 220,000 tested, 0.35% active. binding response (% of control), % at 10 µM. AID 1439; in the data active means binding response below about 49% or above about 150%; inconclusive means no clear call, values can overlap the other calls; inactive means in between;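 further: fluorescent Galphao held in activated GDP-AlF4 state binding bead-coupled RGS7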
ABCB1 block – human ABCB1 inhibition, ABCG2 as counter-screen; AID 1326; 190,000 tested, 0.067% active; CCRF-Adr cells, JC-1 efflux, flow cytometry; inhibition, % at 6.6 µM; P08183; in the data active means inhibition above about 40%;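 further: 0% = vehicle and 100% = reference inhibitor; higher value means more JC-1 retained so stronger ABCB1 efflux block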
ABCG2 block – blocks JC-1 efflux by human ABCG2 transporter | Q9UNQ0 | IgMXP3 cells, flow cytometry | inhibition, % at 6.6 µM | 190,000 tested, 0.1% active | AID 1325;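 active means inhibition above 80%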;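 further: 0% = DMSO and 100% = nicardipine control wells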
Target sequence (Q9UNQ0 whole entry, looked up): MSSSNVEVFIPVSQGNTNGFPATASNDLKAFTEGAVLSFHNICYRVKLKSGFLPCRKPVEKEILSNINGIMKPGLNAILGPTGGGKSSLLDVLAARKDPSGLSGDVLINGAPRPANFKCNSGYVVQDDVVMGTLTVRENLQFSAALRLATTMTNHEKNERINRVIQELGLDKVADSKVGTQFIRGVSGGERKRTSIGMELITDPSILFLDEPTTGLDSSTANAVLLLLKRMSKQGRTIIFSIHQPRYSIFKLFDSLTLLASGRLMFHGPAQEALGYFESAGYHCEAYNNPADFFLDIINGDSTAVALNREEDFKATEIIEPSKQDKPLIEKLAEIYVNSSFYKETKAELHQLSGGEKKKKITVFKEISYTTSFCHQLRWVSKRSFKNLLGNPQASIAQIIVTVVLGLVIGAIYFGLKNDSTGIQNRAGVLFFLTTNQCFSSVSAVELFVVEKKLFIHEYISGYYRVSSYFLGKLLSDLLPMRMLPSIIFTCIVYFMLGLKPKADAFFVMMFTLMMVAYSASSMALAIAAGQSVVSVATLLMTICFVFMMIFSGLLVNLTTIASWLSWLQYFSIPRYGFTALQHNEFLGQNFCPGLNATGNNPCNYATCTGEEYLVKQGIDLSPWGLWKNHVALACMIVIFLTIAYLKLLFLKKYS
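System: two drug-resistant human cell lines, ABCG2 and ABCB1; controls: nicardipine high and DMSO low controls; times: 10 min exposure at 25 °C with rotation, no wash; detection: flow cytometry of retained JC-1 fluorescence; read-out basis: percent efflux inhibition, scaled nicardipine 100% to DMSO 0%; doses: one concentration, 6.6 µM final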
RGS16-Gao – RGS16-Galphao interaction regulator (human). O15492+P09471. bead-based flow cytometry RGS16-Galphao binding, fluorescence; actives lie on both sides. binding response (% of control), % at 10 µM. 220,000 tested, 0.38% active. AID 1441; call rule not given here;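 further: Galphao activated by GDP with aluminum fluoride before binding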
RGS4-Gao reg – human RGS4-Galphao interaction regulation; P09471; Multiplexed bead flow cytometry, RGS4-Galphao binding; actives lie on both sides; binding response (% of control), % at 10 µM; 220,000 tested, 0.33% active; AID 1415; in the data active means binding response below about 49% or above about 150%; inactive means in between;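 further: fluorescent Galphao activated with aluminum fluoride binding bead-coupled RGS4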
ABCB1 confirm – inhibits human ABCB1 efflux, confirmed at single point. shares compounds with ABCG2 block. CCRF-Adr cells, JC-1 efflux, flow cytometry. inhibition, % at 6.6 µM. 270 tested, 7% active. AID 1451;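 active means inhibition of pump activity above 50%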;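 further: 0% = DMSO and 100% = nicardipine full pump inhibition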
ABCG2 single pt – inhibits human ABCG2 efflux, confirmed at single point. shares compounds with ABCG2 block. IgMXP3 cells, JC-1 efflux, flow cytometry. inhibition, % at 6.6 µM. 270 tested, 6% active. AID 1453;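 further: 0% = DMSO wells and 100% = nicardipine pump inhibitor wells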
IgMXP3 autofluor – counter-screen for ABCG2 inhibitors: compound fluorescence in IgMXP3 cells. shares compounds with ABCG2 block. compound autofluorescence 488/530 nm, flow; active compounds read high. fluorescence at 6.6 µM. 270 tested, 30% active. AID 1480;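 active means fluorescence in ABCG2-expressing cells above the plate's control-well mean plus 3 SD, cut at about 15 in these data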;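 further: median cell fluorescence with compound minus that of DMSO-treated control cells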
CCRF-Adr fluor – CCRF-Adr autofluorescence flag for ABCB1 confirmation; 270 tested, 30% active; fluorescence at 6.6 µM; shares compounds with ABCG2 block; CCRF-Adr cells, compound autofluorescence 488/530 nm, flow cytometry; active compounds read high;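 active means fluorescence beyond the plate control mean plus 3 SD, with a fluorescence-to-maximum score over 2, cut at about 25 in these data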
RGS4-Gao HTS – RGS4-Galphao interaction regulator (human); shares compounds with RGS16-Gao; multiplexed bead flow cytometry, RGS–Galpha-o binding; RGS4–Galpha-o binding response, % at 10 µM; AID 1504; 1,600 tested, 99% active; call rule not given here;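 further: fluorescently labeled Galpha-o bound to GDP with aluminium fluoride binding biotinylated RGS beads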
Avidin counter – interferes with biotinylated probe binding to avidin beads | shares compounds with RGS16-Gao | streptavidin beads, fluorescein-biotin binding, flow cytometry | inhibition, % at 10 µM | 1,700 tested, under 10 active | AID 1783;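 further: median green fluorescence of gated singlet beads compared with DMSO control wells; 0% = DMSO wells and 100% = complete loss of bead fluorescence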
RGS8-Gao confirm – RGS8-Galphao interaction regulation, single point confirmation. shares compounds with RGS16-Gao. bead-based flow cytometry RGS8-Galphao binding, fluorescence; actives lie on both sides. binding response (% of control), % at 10 µM. 1,700 tested, 3% active. AID 1836; in the data active means binding response below about 72% or above about 130%; inactive means in between;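 further: Galphao activated as GDP AlF4 complex before binding bead RGS8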
RGS7-Gao confirm – confirmation of regulators of human RGS7-Galphao interaction | bead-based flow cytometry RGS7-Galphao binding; actives lie on both sides | 1,700 tested, 7.8% active | response (percent of control binding), % at 10 µM | shares compounds with RGS16-Gao; in the data active means response below about 75% or above about 130%; inactive means in between;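 further: fluorescent Galphao activated with GDP and aluminum fluoride binding bead-coupled RGS7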
RGS16-Gao conf – confirmation of regulators of human RGS16-Galphao interaction | shares compounds with RGS16-Gao | bead-based flow cytometry, RGS16-Galphao binding; actives lie on both sides | response (% of control binding), % at 10 µM | 1,700 tested, 4% active; in the data active means response below about 74% or above about 130%; inactive means in between;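 further: Galphao activated as the GDP aluminium fluoride complex binding bead-coupled RGS16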
RGS4-Gao single – RGS4-Galphao interaction regulation, single point confirmation. binding response (% of control), % at 10 µM. RGS4-Galphao binding, multiplexed bead flow cytometry; actives lie on both sides. shares compounds with RGS16-Gao. 1,700 tested, 4% active; in the data active means binding response below about 74% or above about 130%; inactive means in between
RGS19-Gao conf – RGS19-Galphao interaction regulation, single point confirmation | shares compounds with RGS16-Gao | AID 1841 | bead-based flow cytometry RGS19-Galphao binding; actives lie on both sides | 1,700 tested, 5% active | response (percent of control binding), % at 10 µM; in the data active means response below about 50% or above about 160%; inactive means in between;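 further: 100% = no compound control and 0% = blank background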
* = called active by the depositor; ? = inconclusive; · = no result shown; + = active, no number; [ ] = dose if it differs, or a comment.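 How the source made its calls, unless noted: active means inhibition above 50%; inactive means the rest.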

SMILES	RGS8-Gao	RGS7-Gao reg	ABCB1 block	ABCG2 block	RGS16-Gao	RGS4-Gao reg	ABCB1 confirm	ABCG2 single pt	IgMXP3 autofluor	CCRF-Adr fluor	Avidin counter	RGS8-Gao confirm	RGS7-Gao confirm	RGS16-Gao conf	RGS4-Gao single	RGS19-Gao conf	others
COC(=O)c1cc(NC(=O)c2ccccc2)c(=O)oc1/C=C/Nc1ccc(Oc2ccccc2)cc1	114	211*[activator]	127*	116*	205*[activator]	215*[activator]	91*	-34	207*	339*	-1	125*[activator]	399*[activator]	260*[activator]	284*[activator]	420*[activator]
CCNC(=O)Cn1c(=O)c(=O)n(Cc2ccccc2)c2ccc(Cl)cc21	84	171*[activator]	1	95*	243*[activator]	162*[activator]	-4	4	2.6	27*	0	103	102	103	104	99
CCCCN(C(=O)c1ccc(Cl)c(S(=O)(=O)N2CCOCC2)c1)c1c(N)n(CCC)c(=O)[nH]c1=O	101	?	·	·	98	100	·	·	·	·	·	·	·	·	·	·
Cc1ccc(C(=O)COC(=O)CCCC(=O)Nc2cc(C(F)(F)F)ccc2Cl)cc1C	26*	12*	1	20	11*	20*	·	·	·	·	-1	100	96	99	99	88
COc1cccc(Cn2c(Oc3cccc(C)c3)nc3c2c(=O)n(C)c(=O)n3C)c1	103	102	5	33	105	103	·	·	·	·	·	·	·	·	·	·
CC(C)CCOc1cccc(OCC(=O)O)c1	130	375*[activator]	30	108*	352*[activator]	422*[activator]	1	3	8.3	-0.84	4	97	72*	87	85	58
CCN1/C(=C/c2ccc3cccc(C)c3[n+]2CC)Sc2ccccc21	127	161*[activator]	34	+	274	196*[activator]	26	69*	304*	305*	2	100	110	100	102	116
NC(=O)CSc1nc2scc(-c3ccc(Cl)cc3)c2c(=O)n1Cc1ccccc1	103	101	2	9	102	104	·	·	·	·	·	·	·	·	·	·
COc1cc(CNC2CCCC2)cc(Cl)c1OCc1ccccc1F	102	99	2	6	99	100	·	·	·	·	·	·	·	·	·	·
